ChEMBL document CHEMBL3526081 (Drug Metab Dispos, 2011)

How the values were obtained:
[1] = Drug metabolism in cynomolgus monkey liver microsomes assessed as 1alpha-hydroxylcinobufagin formation at 100 uM at 37 degC after 30 mins by UFLC-ESI-MS analysis in presence of NADPH-generating system; assay type: ADME, Macaca fascicularis; details: 0.5 h
Procedure, shortened: (§1)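 Liver microsomes (0.3 mg protein/ml) incubated with 100 µM substrate at 37°C for 30 min, in 100 mM potassium phosphate pH 7.4 with NADPH-generating system (1 mM NADP+, 10 mM glucose 6-phosphate, 1 unit/ml G6PDH, 4 mM MgCl2). Acetonitrile ≤1% final. Stopped with ice-cold acetonitrile and centrifuged. Metabolites identified by UFLC-ESI-MS and quantified by UFLC-DAD at 294 nm against authentic standard curves.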

[2] = Drug metabolism in Colony-bred Chinese Bama minipig liver microsomes assessed as 1alpha-hydroxylcinobufagin formation at 100 uM at 37 degC after 30 mins by UFLC-ESI-MS analysis in presence of 1 uM ketoconazole CYP3A4 inhibitor; assay type: ADME, Sus scrofa; details: pig, 0.5 h
Procedure, shortened: (§2)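 Chemical inhibition: selective P450 inhibitors (furafylline, sulfaphenazole, ketoconazole) added to liver microsome incubations in 100 mM potassium phosphate pH 7.4 with NADPH-generating system at 37°C. Hydroxylated metabolite formation quantified by UFLC at 294 nm against standards. Mean ± S.D. of three experiments in duplicate.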

Liver microsome [3] = experiment: Ratio of Vmax/Km in beagle dog liver microsomes assessed as 5beta-hydroxylcinobufaginn formation at 100 uM […] by UFLC-ESI-MS analysis; assay type: ADME, Canis lupus familiaris; details: 0.5 h
[4] = Drug metabolism in Swiss-Hauschka (ICR) mouse liver microsomes assessed as 1alpha-hydroxylcinobufagin formation at 100 uM at 37 degC after 30 mins by UFLC-ESI-MS analysis in presence of 10 uM furafylline CYP1A2 inhibitor; assay type: ADME; details: 0.5 h; procedure, shortened: as §2
Liver = experiment: Ratio of Vmax/Km in Swiss-Hauschka (ICR) mouse liver microsomes assessed as 5beta-hydroxylcinobufaginn formation at 100 uM […] by UFLC-ESI-MS analysis; assay type: ADME; details: 0.5 h
Liver microsome [5] = experiment: Drug metabolism in beagle dog liver microsomes assessed as 5beta-hydroxylcinobufaginn formation per mg of protein at 100 uM at 37 degC after 30 mins by UFLC-ESI-MS analysis; assay type: ADME, Canis lupus familiaris; details: 0.5 h; procedure, shortened: as §1
Liver microsome [6] = experiment: Drug metabolism in beagle dog liver microsomes assessed as 1alpha-hydroxylcinobufagin formation at 100 uM at 37 degC after 30 mins by UFLC-ESI-MS analysis; assay type: ADME, Canis lupus familiaris; details: 0.5 h, read-out: Km(app); procedure, shortened: as §1
Liver microsome [7] = experiment: Drug metabolism in human liver microsomes assessed as 5beta-hydroxylcinobufagin formation at 100 uM at 37 degC after 30 mins by UFLC-ESI-MS analysis in presence of 2 uM montelukast CYP2C8 inhibitor; assay type: ADME; details: 0.5 h
Procedure, shortened: (§3)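 Pooled human liver microsomes (10 donors, both sexes) in 100 mM potassium phosphate pH 7.4 were incubated with CB and a selective P450 inhibitor. Reaction was started with NADPH-generating system after 3 min preincubation at 37°C and stopped with ice-cold acetonitrile. Hydroxylated products were quantified by UFLC-DAD at 294 nm; three experiments in duplicate.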

Liver microsome [8] = experiment: Drug metabolism in human liver microsomes assessed as 5beta-hydroxylcinobufagin formation at 100 uM at 37 degC after 30 mins by UFLC-ESI-MS analysis in presence of 10 uM furafylline CYP1A2 inhibitor; assay type: ADME; details: 0.5 h; procedure, shortened: as §3
[9] = Drug metabolism in Swiss-Hauschka (ICR) mouse liver microsomes assessed as dihydroxylcinobufagin formation at 100 uM at 37 degC after 30 mins by UFLC-ESI-MS analysis in presence of NADPH-generating system; assay type: ADME; details: 0.5 h; procedure, shortened: as §1
Liver microsome [10] = experiment: Drug metabolism in human liver microsomes assessed as 5beta-hydroxylcinobufagin formation at 100 uM at 37 degC after 30 mins […] in presence of 50 uM clomethiazole CYP2E1 inhibitor; assay type: ADME; details: 0.5 h
Liver microsome [11] = experiment: Drug metabolism in human liver microsomes assessed as 1alpha-hydroxylcinobufagin formation at 100 uM at 37 degC after 30 mins […] in presence of 20 uM omeprazole CYP2C19 inhibitor; assay type: ADME; details: 0.5 h
Liver microsome [12] = experiment: Ratio of Vmax/Km in human liver microsomes assessed as 5beta-hydroxylcinobufaginn formation at 100 uM at 37 degC […] by UFLC-ESI-MS analysis; assay type: ADME; details: 0.5 h
Liver microsome [13] = experiment: Drug metabolism in human liver microsomes assessed as 5beta-hydroxylcinobufagin formation at 100 uM at 37 degC after 30 mins […] in presence of 10 uM sulfaphenazole CYP2C9 inhibitor; assay type: ADME; details: 0.5 h
Liver microsome [14] = experiment: Ratio of Vmax/Km in human liver microsomes assessed as 1alpha-hydroxylcinobufagin formation at 100 uM […] by UFLC-ESI-MS analysis; assay type: ADME; details: 0.5 h
[15] = Drug metabolism in Swiss-Hauschka (ICR) mouse liver microsomes assessed as 1alpha-hydroxylcinobufagin formation per mg of protein at 100 uM at 37 degC after 30 mins by UFLC-ESI-MS analysis; assay type: ADME; details: 0.5 h; procedure, shortened: as §1
[16] = Drug metabolism in Swiss-Hauschka (ICR) mouse liver microsomes assessed as 5beta-hydroxylcinobufaginn formation at 100 uM at 37 degC after 30 mins by UFLC-ESI-MS analysis; assay type: ADME; details: 0.5 h, read-out: Km(app); procedure, shortened: as §1
Liver microsome [17] = experiment: Drug metabolism in human liver microsomes assessed as 1alpha-hydroxylcinobufagin formation at 100 uM at 37 degC after 30 mins […] in presence of 2.5 uM 8-methoxypsoralen CYP2A6 inhibitor; assay type: ADME; details: 0.5 h
Liver microsome [18] = experiment: Drug metabolism in human liver microsomes assessed as 1alpha-hydroxylcinobufagin formation at 100 uM at 37 degC after 30 mins […] in presence of 10 uM furafylline CYP1A2 inhibitor; assay type: ADME; details: 0.5 h
[19] = Drug metabolism in Swiss-Hauschka (ICR) mouse liver microsomes assessed as 1alpha-hydroxylcinobufagin formation at 100 uM at 37 degC after 30 mins by UFLC-ESI-MS analysis in presence of 1 uM ketoconazole CYP3A4 inhibitor; assay type: ADME; details: 0.5 h; procedure, shortened: as §2
Liver microsome [20] = experiment: Drug metabolism in beagle dog liver microsomes assessed as 1alpha-hydroxylcinobufagin formation at 100 uM at 37 degC after 30 mins by UFLC-ESI-MS analysis in presence of 10 uM furafylline CYP1A2 inhibitor; assay type: ADME, Canis lupus familiaris; details: 0.5 h; procedure, shortened: as §2
Liver microsome [21] = experiment: Drug metabolism in beagle dog liver microsomes assessed as 5beta-hydroxylcinobufagin formation at 100 uM at 37 degC after 30 mins by UFLC-ESI-MS analysis in presence of NADPH-generating system; assay type: ADME, Canis lupus familiaris; details: 0.5 h; procedure, shortened: as §1
[22] = Drug metabolism in cynomolgus monkey liver microsomes assessed as 1alpha-hydroxylcinobufagin formation at 100 uM at 37 degC after 30 mins by UFLC-ESI-MS analysis in presence of 1 uM ketoconazole CYP3A4 inhibitor; assay type: ADME, Macaca fascicularis; details: 0.5 h; procedure, shortened: as §2
[23] = Drug metabolism in Colony-bred Chinese Bama minipig liver microsomes assessed as 1alpha-hydroxylcinobufagin formation at 100 uM at 37 degC after 30 mins by UFLC-ESI-MS analysis in presence of 10 uM sulfaphenazole CYP2C9 inhibitor; assay type: ADME, Sus scrofa; details: pig, 0.5 h; procedure, shortened: as §2
Liver microsome [24] = experiment: Drug metabolism in human liver microsomes assessed as 5beta-hydroxylcinobufaginn formation at 100 uM […] by UFLC-ESI-MS analysis; assay type: ADME; details: 0.5 h, read-out: Km(app)
Liver microsome [25] = experiment: Drug metabolism in human liver microsomes assessed as 1alpha-hydroxylcinobufagin formation at 100 uM at 37 degC after 30 mins by UFLC-ESI-MS analysis in presence of 50 uM clomethiazole CYP2E1 inhibitor; assay type: ADME; details: 0.5 h; procedure, shortened: as §3
[26] = Ratio of Vmax/Km in cynomolgus monkey liver microsomes assessed as 1alpha-hydroxylcinobufagin formation at 100 uM […] by UFLC-ESI-MS analysis; assay type: ADME, Macaca fascicularis; details: 0.5 h

CC(=O)O[C@H]1[C@H]2O[C@]23[C@@H]2CC[C@@H]4C[C@@H](O)CC[C@]4(C)[C@H]2CC[C@]3(C)[C@H]1c1ccc(=O)oc1 [CINOBUFAGIN]
Drug metabolism [1]: metabolite_detected | Drug metabolism [2]: metabolite_not_detected | Vmax/Km (Liver microsome [3]): 129.4 µL/min/mg | Drug metabolism [4]: metabolite_detected | Vmax/Km (Liver): 644.6 µL/min/mg | Vmax (Liver microsome [5]): 0.44 nmol/min/mg | Km (Liver microsome [6]): 3.3 µM | Drug metabolism (Liver microsome [7]): metabolite_detected | Drug metabolism (Liver microsome [8]): metabolite_detected | Drug metabolism [9]: metabolite_detected | Drug metabolism (Liver microsome [10]): metabolite_detected | Drug metabolism (Liver microsome [11]): metabolite_detected | Vmax/Km (Liver microsome [12]): 57.4 µL/min/mg | Drug metabolism (Liver microsome [13]): metabolite_detected | Vmax/Km (Liver microsome [14]): 47.2 µL/min/mg | Vmax [15]: 8.39 nmol/min/mg | Km [16]: 10.1 µM | Drug metabolism (Liver microsome [17]): metabolite_detected | Drug metabolism (Liver microsome [18]): metabolite_detected | Drug metabolism [19]: metabolite_not_detected | Drug metabolism (Liver microsome [20]): metabolite_detected | Drug metabolism (Liver microsome [21]): metabolite_detected | Drug metabolism [22]: metabolite_not_detected | Drug metabolism [23]: metabolite_detected | Km (Liver microsome [24]): 20.4 µM | Drug metabolism (Liver microsome [25]): metabolite_detected | Vmax/Km [26]: 62 µL/min/mg
